Test results from ChEMBL document CHEMBL3085774, “Design of novel potent inhibitors of human uridine phosphorylase-1: synthesis, inhibition studies, thermodynamics, and in vitro influence on 5-fluorouracil cytotoxicity” (J Med Chem, 2013).
Calls of active or inactive are those of the source. No cut-off for these calls is given here.

Assays:
Uridine phosphorylase 1 [1] = molecular target: T1, Uridine phosphorylase 1 (Homo sapiens, UniProt Q16831); assay: Inhibition of human recombinant UP1 expressed in Escherichia coli Rosetta (DE3) using URD and inorganic phosphate as substrate at 1 uM after 60 seconds by spectrophotometric analysis relative to control
How it was run: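 Assay mix: 100 mM Tris pH 7.4, 100 nM recombinant hUP1, uridine 50 μM and Pi 2 mM (their Km values), inhibitor 1 μM final. Run 60 s at 37 °C under initial-rate conditions, following A280 decrease as uridine converts to uracil. Percent inhibition relative to uninhibited activity; DMSO control at up to 1% final.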
Target sequence in this assay (Q16831 whole entry, looked up): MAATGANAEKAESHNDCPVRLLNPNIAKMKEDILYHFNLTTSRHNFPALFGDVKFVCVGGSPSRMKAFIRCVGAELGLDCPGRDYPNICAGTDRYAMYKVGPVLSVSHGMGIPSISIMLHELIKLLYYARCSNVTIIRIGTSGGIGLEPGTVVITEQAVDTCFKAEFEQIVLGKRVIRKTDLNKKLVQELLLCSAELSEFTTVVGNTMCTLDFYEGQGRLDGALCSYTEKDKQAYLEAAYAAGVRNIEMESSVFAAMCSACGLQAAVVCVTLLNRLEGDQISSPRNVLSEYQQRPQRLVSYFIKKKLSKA

Thymidine phosphorylase = molecular target: T2, Thymidine phosphorylase (Homo sapiens, UniProt P19971); assay: Inhibition of human thymidine phosphorylase
T2 sequence (P19971 whole entry): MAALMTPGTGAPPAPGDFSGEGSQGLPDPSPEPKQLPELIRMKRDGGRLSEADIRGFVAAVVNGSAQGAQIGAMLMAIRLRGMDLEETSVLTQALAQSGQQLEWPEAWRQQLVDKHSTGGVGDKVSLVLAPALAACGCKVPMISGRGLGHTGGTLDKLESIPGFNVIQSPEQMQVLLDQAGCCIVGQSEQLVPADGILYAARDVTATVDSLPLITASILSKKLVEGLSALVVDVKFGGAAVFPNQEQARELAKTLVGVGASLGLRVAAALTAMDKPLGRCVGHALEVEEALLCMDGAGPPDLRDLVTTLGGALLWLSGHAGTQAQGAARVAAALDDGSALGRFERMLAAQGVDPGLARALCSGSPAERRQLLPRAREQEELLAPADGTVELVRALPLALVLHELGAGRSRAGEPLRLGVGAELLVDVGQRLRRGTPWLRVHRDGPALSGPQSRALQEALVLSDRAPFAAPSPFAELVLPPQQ

Uridine phosphorylase 1 [2] = molecular target: T1, Uridine phosphorylase 1; assay: Uncompetitive inhibition of human recombinant UP1 expressed in Escherichia coli Rosetta (DE3) using inorganic phosphate as substrate by Lineweaver-Burk plot analysis
How it was run: (§1)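 Pi varied 0.1–12 mM with uridine fixed at 50 μM. Four inhibitor levels (0.1–5 μM), 100 nM enzyme, 100 mM Tris pH 7.4, 37 °C. Initial rates read as decreasing A280. Kis from slopes and Kii from intercepts of Lineweaver–Burk plots; inhibition mode from line patterns. Duplicates.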
Target sequence in this assay (Q16831 whole entry, looked up): as the sequence (Q16831 whole entry, looked up) above

Uridine phosphorylase 1 [3] = molecular target: T1, Uridine phosphorylase 1; assay: Competitive inhibition of human recombinant UP1 expressed in Escherichia coli Rosetta (DE3) using URD as substrate by Lineweaver-Burk plot analysis
How it was run: (§2)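 Uridine varied 20–600 μM with Pi fixed at 2 mM. Four inhibitor levels from 0.1 to 5 μM, 100 nM hUP1, 100 mM Tris pH 7.4, 37 °C. Uracil formation followed as the fall in A280 under initial-rate conditions. Kis from slopes and Kii from intercepts of Lineweaver–Burk plots; mode taken from line patterns. Duplicate measurements.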
Target sequence in this assay (Q16831 whole entry, looked up): as the sequence (Q16831 whole entry, looked up) above

Uridine phosphorylase 1 [4] = molecular target: T1, Uridine phosphorylase 1; assay: Time dependent inhibition of human recombinant UP1 expressed in Escherichia coli Rosetta (DE3) using URD and inorganic phosphate as substrate at 1 uM by spectrophotometric analysis
How it was run: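 Enzyme (100 nM) preincubated with 1 μM inhibitor (final), then added to the standard reaction mix (Tris pH 7.4, 50 μM uridine, 2 mM Pi, 37 °C) at times up to 30 min. Change in initial velocity followed by A280 and percent inhibition calculated.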
Target sequence in this assay (Q16831 whole entry, looked up): as the sequence (Q16831 whole entry, looked up) above

Uridine phosphorylase 1 [5] = molecular target: T1, Uridine phosphorylase 1; assay: Non-competitive inhibition of human recombinant UP1 expressed in Escherichia coli Rosetta (DE3) using inorganic phosphate as substrate assessed as equilibrium dissociation constant for enzyme-substrate-inhibitor complex by Lineweaver-Burk plot analysis; how it was run: as §1
Target sequence in this assay (Q16831 whole entry, looked up): as the sequence (Q16831 whole entry, looked up) above

Uridine phosphorylase 1 [6] = molecular target: T1, Uridine phosphorylase 1; assay: Non-competitive inhibition of human recombinant UP1 expressed in Escherichia coli Rosetta (DE3) using inorganic phosphate as substrate assessed as equilibrium dissociation constant for enzyme-inhibitor complex by Lineweaver-Burk plot analysis; how it was run: as §1
Target sequence in this assay (Q16831 whole entry, looked up): as the sequence (Q16831 whole entry, looked up) above

Uridine phosphorylase 1 [7] = molecular target: T1, Uridine phosphorylase 1; assay: Non-competitive inhibition of human recombinant UP1 expressed in Escherichia coli Rosetta (DE3) using URD as substrate assessed as equilibrium dissociation constant for enzyme-substrate-inhibitor complex by Lineweaver-Burk plot analysis; how it was run: as §2
Uridine phosphorylase 1 [8] = molecular target: T1, Uridine phosphorylase 1; assay: Non-competitive inhibition of human recombinant UP1 expressed in Escherichia coli Rosetta (DE3) using URD as substrate assessed as equilibrium dissociation constant for enzyme-inhibitor complex by Lineweaver-Burk plot analysis; how it was run: as §2
SW-620 [9] = assay: Potentiation of 5-FU-induced cytotoxicity against human SW620 cells assessed as reduction in compound IC50 at 30 uM after 72 hrs by MTT assay relative to control; type: functional
How it was run: (§3)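 5-FU concentration–response over 72 h (HaCat 0.25–20 μM; HT-29 0.25–50 μM; SW-620 0.5–150 μM), with or without 30 μM inhibitor. Seeding and adhesion as for the viability assay. MTT read-out at 495 nm; 5-FU IC50 from semilog curves by nonlinear regression. Three independent experiments in quadruplicate; one-way ANOVA with Bonferroni test.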

HT-29 [10] = assay: Potentiation of 5-FU-induced cytotoxicity against human HT-29 cells assessed as reduction in compound IC50 at 30 uM after 72 hrs by MTT assay relative to control; type: functional; how it was run: as §3
HaCaT [11] = assay: Effect on 5-FU-induced cytotoxicity against human HaCaT cells at 30 uM after 72 hrs by MTT assay; type: cell-based; how it was run: as §3
SW-620 [12] = assay: Cytotoxicity against human SW620 cells at 1 to 100 uM after 72 hrs by MTT assay; type: functional, cell-based
How it was run: (§4)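 Cells seeded at 7 × 10³ per well, allowed to adhere 48 h (HaCat) or 24 h (HT-29, SW-620). Exposed 72 h to 1–100 μM compound, 37 °C, 5% CO2. MTT 10% (v/v) for 3 h; formazan dissolved in DMSO and read at 495 nm. Viability relative to untreated cells; controls of medium and 1% DMSO. Mean ± SEM of three experiments in quadruplicate.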

HT-29 [13] = assay: Cytotoxicity against human HT-29 cells at 1 to 100 uM after 72 hrs by MTT assay; type: functional, cell-based; how it was run: as §4
HaCaT [14] = assay: Cytotoxicity against human HaCaT cells at 1 to 100 uM after 72 hrs by MTT assay; type: cell-based; how it was run: as §4
HT-29 [15] = assay: Protection against 5-FU-induced cytotoxicity against human HT-29 cells assessed as increase in compound IC50 at 30 uM after 72 hrs by MTT assay relative to control
Uridine phosphorylase 1 [16] = molecular target: T1, Uridine phosphorylase 1; assay: Binding affinity to human recombinant UP1-R1P binary complex expressed in Escherichia coli Rosetta (DE3) at 50 uM R1P by isothermal titration calorimetric analysis
How it was run: (§5)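 ITC at 310.15 K (37 °C): 56 μM hUP1 in 50 mM Tris HCl pH 7.4, alone or as binary complex with 10 mM Pi or R1P (50–200 μM, final). One 0.5 μL injection (discarded), then 26 injections of 1.5 μL ligand. Dilution heats subtracted. Fit to one-set-of-sites model for ΔH°, Keq and n; ΔG° and ΔS° calculated.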
Target sequence in this assay (Q16831 whole entry): as the sequence (Q16831 whole entry, looked up) above

[17] = Half life in mouse plasma; type: ADME, cell-free
Uridine phosphorylase 1 [18] = molecular target: T1, Uridine phosphorylase 1; assay: Induction of uridine phosphorylase-mediated drug metabolism in human liver
[19] = Inhibition of mouse UPase by Dixon plot analysis
Uridine phosphorylase 1 [20] = molecular target: T1, Uridine phosphorylase 1; assay: Binding affinity to human recombinant UP1 expressed in Escherichia coli Rosetta (DE3) by isothermal titration calorimetric analysis; how it was run: as §5
Target sequence in this assay (Q16831 whole entry): as the sequence (Q16831 whole entry, looked up) above

Compound: Cc1cc(O)[nH]c(=O)c1
- inhibition (Uridine phosphorylase 1 [1]): 16%

Compound: Cc1cc(O)[nH]c(=O)c1C
- inhibition (Uridine phosphorylase 1 [1]): 9.5%

Compound: O=c1[nH]cc(CNCCO)c(=O)[nH]1
- inhibition (Uridine phosphorylase 1 [1]): 2%

Compound: Cc1c(CN2CCCCC2)c(O)[nH]c(=O)c1C#N
- inhibition (Uridine phosphorylase 1 [1]): 49%

Compound: Cc1c(CNCC(O)CO)c(O)[nH]c(=O)c1C#N (stereo not given)
- IC50 (Thymidine phosphorylase): > 100 µM
- Kii (Uridine phosphorylase 1 [2]): 182 nM
- Kis (Uridine phosphorylase 1 [3]): 109 nM
- inhibition (Uridine phosphorylase 1 [4]): inactive
- inhibition (Uridine phosphorylase 1 [1]): 78%

Compound: CCc1cc(O)[nH]c(=O)c1C#N
- inhibition (Uridine phosphorylase 1 [1]): 25%

Compound: CCN(CC)Cc1c(O)[nH]c(=O)c(C#N)c1C
- inhibition (Uridine phosphorylase 1 [1]): 25%

Compound: N#Cc1c(Cc2ccccc2)cc(O)[nH]c1=O
- inhibition (Uridine phosphorylase 1 [1]): 2%

Compound: CCCc1cc(O)[nH]c(=O)c1C#N
- inhibition (Uridine phosphorylase 1 [1]): 16%

Compound: O=c1cccc(O)[nH]1
- inhibition (Uridine phosphorylase 1 [1]): 38%

Compound: CC(C)c1cc(O)[nH]c(=O)c1C#N
- inhibition (Uridine phosphorylase 1 [1]): 31%

Compound: Cc1ccc(O)[nH]c1=O
- inhibition (Uridine phosphorylase 1 [1]): 12%

Compound: N#Cc1ccc(O)[nH]c1=O
- IC50 (Thymidine phosphorylase): > 100 µM
- Kii (Uridine phosphorylase 1 [5]): 666 nM
- Kis (Uridine phosphorylase 1 [6]): 565 nM
- Kii (Uridine phosphorylase 1 [7]): 2550 nM
- inhibition (Uridine phosphorylase 1 [4]): inactive
- inhibition (Uridine phosphorylase 1 [1]): 67%
- Kis (Uridine phosphorylase 1 [8]): 2610 nM

Compound: Cc1cc(O)[nH]c(=O)c1C#N
- fold change (FC) (SW-620 [9]): 12
- Activity (HT-29 [10]): inactive
- Activity (HaCaT [11]): Non-toxic
- Activity (SW-620 [12]): inactive
- Activity (HT-29 [13]): inactive
- Activity (HaCaT [14]): Non-toxic
- IC50 (Thymidine phosphorylase): > 100 µM
- Kii (Uridine phosphorylase 1 [2]): 332 nM
- Kii (Uridine phosphorylase 1 [7]): 635 nM
- inhibition (Uridine phosphorylase 1 [4]): inactive
- inhibition (Uridine phosphorylase 1 [1]): 70%
- Kis (Uridine phosphorylase 1 [8]): 375 nM

Compound: N#Cc1c(-c2ccccc2)cc(O)[nH]c1=O
- inhibition (Uridine phosphorylase 1 [1]): 42%

Compound: Cc1c(CNCCO)c(O)[nH]c(=O)c1C#N
- fold change (FC) (SW-620 [9]): 6
- Activity (HaCaT [11]): Non-toxic
- Activity (SW-620 [12]): inactive
- Activity (HT-29 [13]): inactive
- Activity (HaCaT [14]): Non-toxic
- IC50 (Thymidine phosphorylase): > 100 µM
- Kii (Uridine phosphorylase 1 [2]): 127 nM
- Kis (Uridine phosphorylase 1 [3]): 68 nM
- inhibition (Uridine phosphorylase 1 [4]): inactive
- inhibition (Uridine phosphorylase 1 [1]): 80%
- fold change (FC) (HT-29 [15]): 9

Compound: Cc1c(Cc2ccccc2)c(O)[nH]c(=O)c1C#N
- inhibition (Uridine phosphorylase 1 [1]): 43%

Compound: Cc1c(CNC(CO)CO)c(O)[nH]c(=O)c1C#N
- Kd (Uridine phosphorylase 1 [16]): 7 µM
- IC50 (Thymidine phosphorylase): > 100 µM
- Kii (Uridine phosphorylase 1 [2]): 98 nM
- Kis (Uridine phosphorylase 1 [3]): 94 nM
- inhibition (Uridine phosphorylase 1 [4]): inactive
- inhibition (Uridine phosphorylase 1 [1]): 82%

Compound: O=c1ccn([C@@H]2O[C@H](CO)[C@@H](O)[C@H]2O)c(=O)[nH]1 [URIDINE]
- half-life [17]: 2 min
- metabolised (Uridine phosphorylase 1 [18]): > 80%

Compound: O=c1[nH]c(=O)n(COCCO)cc1Cc1ccccc1
- Ki [19]: 0.1 µM
- Activity (HT-29 [10]): inactive
- Activity (HaCaT [11]): Non-toxic
- Kd (Uridine phosphorylase 1 [20]): 1.2 µM
- Kii (Uridine phosphorylase 1 [5]): 317 nM
- Kis (Uridine phosphorylase 1 [6]): 547 nM
- Kis (Uridine phosphorylase 1 [3]): 130 nM

Compound: Cc1c(CN2CCOCC2)c(O)[nH]c(=O)c1C#N
- inhibition (Uridine phosphorylase 1 [1]): 51%

Compound: Cc1c(-c2ccccc2)c(O)[nH]c(=O)c1C#N
- inhibition (Uridine phosphorylase 1 [1]): 12%

Compound: Cc1c(CN(C)C)c(O)[nH]c(=O)c1C#N
- IC50 (Thymidine phosphorylase): > 100 µM
- Kii (Uridine phosphorylase 1 [2]): 107 nM
- Kis (Uridine phosphorylase 1 [3]): 99 nM
- inhibition (Uridine phosphorylase 1 [4]): inactive
- inhibition (Uridine phosphorylase 1 [1]): 81%
